This note sets out measurements from ChEMBL document CHEMBL1121496, “Metabolism of 6-substituted benzo[a]pyrene derivatives: O-dealkylation and regiospecificity in aromatic hydroxylation” (J Med Chem, 1980).

What all share (assay type): functional
For assay [1], the species on record is Rattus norvegicus. Put plainly: Rate of hydroxylation by liver microsomes in rats induced with 3-MC; Rates are expressed as pmol of product per 30 min per mg of protein. Put shortly: (§1)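 Male Wistar MRC rats (7–8 weeks old) received 3-MC 40 mg/kg ip in olive oil twice daily for 3 days and were fasted for the final 24 h. Liver microsomes were incubated at 0.5 mg protein/mL with substrate (BP in acetone, others in Me₂SO) for 30 min. Phenolic metabolites were read by fluorescence in base against synthetic phenol standards. Each rat was run in duplicate against a heat- or acetone-inactivated blank, and results are reported as mean ± SE.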
(In general: Microsomes from liver hold many membrane-bound enzymes, among them those of drug oxidation.)

Assay [2] is filed under the species Rattus norvegicus. Put plainly: Rate of hydroxylation by liver microsomes in rats induced with PB; Rates are expressed as pmol of product per 30 min per mg of protein. The essentials:
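Liver microsomes (two livers pooled) from 7- or 8-week-old male Wistar MRC rats given phenobarbital 40 mg/kg ip in saline twice daily for 3 days, fasted final 24 h. Incubation at 0.5 mg protein/mL, with BP (80 nmol) in acetone or other substrates in Me2SO. Phenolic metabolites were read by fluorescence in base, quantitated against synthetic 3- or 1-phenol standards, in duplicate versus heat-inactivated blank; mean ± SE across rats.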

The species entered for assay [3] is Rattus norvegicus. Put plainly: Rate of hydroxylation by lung microsomes in rats induced with 3-MC; Rates are expressed as pmol of product per 30 min per mg of protein. Put shortly: (§2)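 For lung microsomes from 3-MC-induced rats, the dose was 40 mg/kg ip in olive oil, given twice daily for 3 days, followed by a 24 h fast. Incubation used 1.0 mg microsomal protein/mL, with BP added in acetone and derivatives in Me₂SO. Base-extractable phenols were measured by fluorescence and quantitated with synthetic hydroxy-BP standards. Duplicates were corrected against inactivated-microsome blanks, and results are given as mean ± SE across individual rats.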

The species entered for assay [4] is Rattus norvegicus. The experiment in a line: Rate of hydroxylation by lung microsomes in rats induced with PB; Rates are expressed as pmol of product per 30 min per mg of protein. The essentials:
(§3)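 Rats were pretreated with phenobarbital, 40 mg/kg ip in saline, twice daily for 3 days, and fasted the last 24 h. Lung microsomes were incubated at 1.0 mg protein/mL with substrate in acetone (BP) or Me₂SO. Product formed over 30 min was measured as fluorescence of phenolic metabolites in basic solution against synthetic phenol standards. Determinations were made in duplicate versus a heat-inactivated blank, and results are reported as mean ± SE.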

The species entered for assay [5] is Rattus norvegicus. Put plainly: Rate of 3-hydroxylation by lung microsomes in rats induced with 3-MC; Rates are expressed as pmol of product per 30 min per mg of protein. Put shortly:
(§4)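 Microsomes from lungs (two rats pooled) of 7- or 8-week-old male Wistar MRC rats dosed ip twice daily for 3 days with 3-MC 40 mg/kg in olive oil or phenobarbital 40 mg/kg in saline, then fasted 24 h. Incubation at 1.0 mg protein/mL. BP was added in acetone, other substrates in Me2SO. Base-extracted phenols were read by fluorescence against synthetic phenol standards, in duplicate versus heat-inactivated blank; mean ± SE across rats.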

The species named for assay [6] is Rattus norvegicus. The experiment in a line: Rate of 3-hydroxylation by lung microsomes in rats induced with PB; Rates are expressed as pmol of product per 30 min per mg of protein. The essentials: as §4
Assay [7] is filed under the species Rattus norvegicus. The experiment in a line: Rate of O-Dealkylation by liver microsomes in rats induced with 3-MC; Rates are expressed as pmol of product per 30 min per mg of protein. Put shortly:
as §1

Assay [8] is filed under the species Rattus norvegicus. Put plainly: Rate of O-Dealkylation by liver microsomes in rats induced with PB; Rates are expressed as pmol of product per 30 min per mg of protein. The essentials: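 Phenobarbital-induced rats: male Wistar MRC, 7–8 weeks, 40 mg/kg ip in saline twice daily for 3 days, fasted 24 h. Liver microsomes were used at 0.5 mg protein/mL. BP ethers were added in Me2SO, and phenolic products were measured by fluorescence of basic solutions against phenol standards. p-Nitroanisole O-demethylase was assayed by a modified Netter–Seidel method. Runs were in duplicate versus heat-inactivated blank; mean ± SE across rats.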

The species entered for assay [9] is Rattus norvegicus. The experiment in a line: Rate of O-Dealkylation by lung microsomes in rats induced with 3-MC; Rates are expressed as pmol of product per 30 min per mg of protein. Put shortly:
as §2

The species entered for assay [10] is Rattus norvegicus. The experiment in a line: Rate of O-Dealkylation by lung microsomes in rats induced with PB; Rates are expressed as pmol of product per 30 min per mg of protein. Put shortly:
as §3

Regarding `COc1c2ccccc2c2ccc3cccc4ccc1c2c43`, the Rate (pmol/30 min/mg protein) was 9010 in the assay listed under Rattus norvegicus [1], 1980 in the assay filed under Rattus norvegicus [2], 576 in the assay listed under Rattus norvegicus [3] and 69 in the assay filed under Rattus norvegicus [4].
As for `c1ccc2c(c1)cc1ccc3cccc4ccc2c1c34`, the figures for the Rate in the assay listed under Rattus norvegicus [5] and in the assay filed under Rattus norvegicus [6] were 618 pM and 49 pM, respectively. For the same molecule, the Rate (pmol/30 min/mg protein) in the assay listed under Rattus norvegicus [1] amounted to 5810; in the assay listed under Rattus norvegicus [2], 1160.
As for `CCCOc1ccc2ccc3c(OCCC)c4ccccc4c4ccc1c2c34`, the Rate (pmol/30 min/mg protein) in the assay filed under Rattus norvegicus [7] is 818.
As for `OCc1c2ccccc2c2ccc3cccc4ccc1c2c43`, the values for the Rate (pmol/30 min/mg protein) in the assay listed under Rattus norvegicus [1] and in the assay listed under Rattus norvegicus [3] were 1510 and 182, respectively.
The like results for `COCc1c2ccccc2c2ccc3cccc4ccc1c2c43` were, in that order, 7040 and 654.
As for `COc1ccc2ccc3c4ccccc4c(OC)c4ccc1c2c43`, the Rate (pmol/30 min/mg protein) in the assay filed under Rattus norvegicus [7] was 1250.
For `COc1ccc2ccc3c(OC)c4ccccc4c4ccc1c2c34`, in the assay filed under Rattus norvegicus [1], the Rate (pmol/30 min/mg protein) was 5700.
In the case of `CCOc1ccc2ccc3c(OCC)c4ccccc4c4ccc1c2c34`, the Rate (pmol/30 min/mg protein) in the assay listed under Rattus norvegicus [7] worked out at 3360; in the assay filed under Rattus norvegicus [8] it was 2850; in the assay listed under Rattus norvegicus [9], 156; in the assay filed under Rattus norvegicus [10], 48.
Turning to `COc1ccc([N+](=O)[O-])cc1`, the Rate (pmol/30 min/mg protein) in the assay listed under Rattus norvegicus [7] stood at 229000; in the assay listed under Rattus norvegicus [8], 103000.
